From ChEMBL document CHEMBL3870311, “Synthesis and biological evaluation of C1-O-substituted-3-(3-butylamino-2-hydroxy-propoxy)-xanthen-9-one as topoisomerase IIα catalytic inhibitors” (Eur J Med Chem, 2016)
Structures can show the parent of a compound that is named as a salt. Calls of active or inactive are those of the source. No cut-off for these calls is given here.

Legend:
[1] = target: T1, DNA topoisomerase 2-alpha (Homo sapiens, UniProt P11388); assay: Inhibition of human topoisomerase-2 alpha at 100 uM using supercoiled pBR322 DNA as substrate after 30 mins by agarose gel electrophoresis method relative to control
T1 sequence (P11388 whole entry): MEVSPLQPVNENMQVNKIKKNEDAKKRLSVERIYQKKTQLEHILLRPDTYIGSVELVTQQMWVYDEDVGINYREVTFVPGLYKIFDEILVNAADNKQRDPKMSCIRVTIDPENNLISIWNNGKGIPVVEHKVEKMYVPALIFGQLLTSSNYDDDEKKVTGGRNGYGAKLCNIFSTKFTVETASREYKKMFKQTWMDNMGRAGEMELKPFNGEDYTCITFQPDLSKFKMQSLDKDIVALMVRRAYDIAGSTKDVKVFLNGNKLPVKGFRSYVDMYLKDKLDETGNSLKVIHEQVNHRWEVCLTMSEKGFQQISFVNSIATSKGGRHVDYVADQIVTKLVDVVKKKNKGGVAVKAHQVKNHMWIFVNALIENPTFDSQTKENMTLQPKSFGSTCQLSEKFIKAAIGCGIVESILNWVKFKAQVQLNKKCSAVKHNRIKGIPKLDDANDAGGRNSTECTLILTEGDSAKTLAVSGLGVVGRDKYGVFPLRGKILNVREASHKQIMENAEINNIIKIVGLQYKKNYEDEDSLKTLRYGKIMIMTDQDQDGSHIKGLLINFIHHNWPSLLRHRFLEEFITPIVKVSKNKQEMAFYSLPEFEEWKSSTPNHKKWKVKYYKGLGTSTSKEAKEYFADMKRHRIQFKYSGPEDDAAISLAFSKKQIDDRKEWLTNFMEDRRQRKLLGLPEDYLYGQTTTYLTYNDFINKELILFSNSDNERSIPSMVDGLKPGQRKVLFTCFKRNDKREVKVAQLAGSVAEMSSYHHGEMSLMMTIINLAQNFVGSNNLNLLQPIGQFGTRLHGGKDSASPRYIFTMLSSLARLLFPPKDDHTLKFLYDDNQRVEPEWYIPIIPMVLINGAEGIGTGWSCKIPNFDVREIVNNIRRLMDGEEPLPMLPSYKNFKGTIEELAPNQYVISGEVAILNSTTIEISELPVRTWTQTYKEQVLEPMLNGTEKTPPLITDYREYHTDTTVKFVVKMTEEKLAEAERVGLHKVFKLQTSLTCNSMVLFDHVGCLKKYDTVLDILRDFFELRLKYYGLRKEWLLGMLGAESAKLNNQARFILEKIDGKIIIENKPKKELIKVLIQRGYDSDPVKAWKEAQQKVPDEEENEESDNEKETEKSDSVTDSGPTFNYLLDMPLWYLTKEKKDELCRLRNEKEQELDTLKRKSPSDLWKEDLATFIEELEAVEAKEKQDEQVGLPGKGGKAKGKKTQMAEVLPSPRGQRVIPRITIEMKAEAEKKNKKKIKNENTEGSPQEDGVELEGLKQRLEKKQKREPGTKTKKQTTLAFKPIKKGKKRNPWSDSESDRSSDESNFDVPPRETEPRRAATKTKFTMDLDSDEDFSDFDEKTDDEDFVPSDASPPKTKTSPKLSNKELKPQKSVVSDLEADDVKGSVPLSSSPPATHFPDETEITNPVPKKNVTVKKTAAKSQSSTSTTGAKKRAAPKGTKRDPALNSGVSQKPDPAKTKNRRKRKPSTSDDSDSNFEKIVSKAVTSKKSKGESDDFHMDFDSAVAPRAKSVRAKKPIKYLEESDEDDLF

[2] = Cytotoxicity against human HCT15 cells assessed as reduction in cell growth after 72 hrs by CCK8 assay; format: functional, cell-based; conditions: HCT-15, 72 h
In short: (§1)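 Cells (2~4 x 10^4 per well) seeded overnight in media with 10% FBS, 37 °C, 5% CO₂, then exposed to graded compound concentrations for 72 h. CCK-8 solution added for a further 4 h; absorbance read at 450 nm. IC₅₀ from four-parameter logistic fit; adriamycin, etoposide and camptothecin as positive controls.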

[3] = Cytotoxicity against human T47D cells assessed as reduction in cell growth after 72 hrs by CCK8 assay; format: functional, cell-based; in short: as §1
[4] = Cytotoxicity against human HeLa cells assessed as reduction in cell growth after 72 hrs by CCK8 assay; format: functional, cell-based; in short: as §1
[5] = Cytotoxicity against human NCI-N87 cells assessed as reduction in cell growth after 72 hrs by CCK8 assay; format: functional, cell-based; conditions: NCI-N87, 72 h; in short: as §1
[6] = target: T1, DNA topoisomerase 2-alpha; assay: Inhibition of human topoisomerase-2 alpha at 20 uM using supercoiled pBR322 DNA as substrate after 30 mins by agarose gel electrophoresis relative to control
[7] = target: T1, DNA topoisomerase 2-alpha; assay: Inhibition of topoisomerase-2 alpha catalytic activity in human T47D cells assessed as increase in free topoisomerase-2 alpha level at 50 uM after 2 hrs by Western blot method; format: cell-based
In short: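 T47D cells (2 x 10^5 per well) seeded overnight, treated 2 h at 37 °C with 50 µM compound or etoposide in serum-free RPMI. Harvested cells washed in PBS, lysed in 62.5 mM Tris-HCl pH 6.8, 1 mM EDTA, 2% SDS with sonication; cleared supernatant run on 10% SDS-PAGE and free topo IIα detected by Western blot.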

| SMILES | inhibition [1] [%] | inhibition [6] [%] | inhibition [7] | IC50 [2] [nM] | IC50 [3] [nM] | IC50 [4] [nM] | IC50 [5] [nM] |
| --- | --- | --- | --- | --- | --- | --- | --- |
| CCCCNCC(O)COc1cc(OCC)c2c(=O)c3ccccc3oc2c1 (configuration not stated) | 4.8 | – | – | 28200 | 7020 | > 50000 | 1770 |
| CCCCNCC(O)COc1cc(OCc2ccc(OC)cc2)c2c(=O)c3ccccc3oc2c1 (configuration not stated) | 55.9 | 21.1 | – | 2170 | 1410 | 4810 | 1800 |
| COc1cccc2c(=O)c3c(OCc4ccccc4)cc(OCC4CO4)cc3oc12 (configuration not stated) | 3.3 | – | – | 340 | 2020 | 1660 | 1750 |
| CCCCOc1cc(OCC2CO2)cc2oc3ccccc3c(=O)c12 (configuration not stated) | 0 | – | – | 2450 | 3750 | 1810 | 4550 |
| O=c1c2ccccc2oc2cc(OCC3CO3)cc(OCc3cccc(C(F)(F)F)c3)c12 (configuration not stated) | 0 | – | – | 5080 | 2300 | 4280 | 1360 |
| COc1cccc2c(=O)c3c(OCc4cccc(Cl)c4)cc(OCC4CO4)cc3oc12 (configuration not stated) | 1.7 | – | – | 170 | 1550 | 1700 | 950 |
| CCCCNCC(O)COc1cc(OCC)c2c(=O)c3cccc(OC)c3oc2c1 (configuration not stated) | 10.7 | – | – | 10600 | 4280 | 23500 | 2240 |
| COc1cccc(COc2cc(OCC3CO3)cc3oc4ccccc4c(=O)c23)c1 (configuration not stated) | 0 | – | – | 1490 | 3730 | 1570 | 3260 |
| CC[C@@]1(O)C(=O)OCc2c1cc1n(c2=O)Cc2cc3ccccc3nc2-1 [CAMPTOTHECIN] | – | – | – | 1.4 | 80 | 130 | 600 |
| CCCCNCC(O)COc1cc(OC(C)C)c2c(=O)c3cccc(OC)c3oc2c1 (configuration not stated) | 7.5 | – | – | 9600 | 2670 | 14400 | 80 |
| CCCCNCC(O)COc1cc(OCc2ccc(OC)cc2)c2c(=O)c3cccc(OC)c3oc2c1 (configuration not stated) | 44.8 | 13.9 | – | 2290 | 1520 | 1820 | 250 |
| CCCCNCC(O)COc1cc(OCc2ccccc2)c2c(=O)c3ccccc3oc2c1 (configuration not stated) | 65.4 | 22.2 | – | 3090 | 2810 | 7050 | 1440 |
| CCCCCOc1cc(OCC(O)CNCCCC)cc2oc3c(OC)cccc3c(=O)c12 (configuration not stated) | 36.3 | 9.5 | – | 1810 | 780 | 3840 | 480 |
| CCCCCOc1cc(OCC2CO2)cc2oc3c(OC)cccc3c(=O)c12 (configuration not stated) | 5 | – | – | 370 | 4570 | 4060 | 1690 |
| COc1cccc2c(=O)c3c(OCCc4ccc(Cl)cc4)cc(OCC4CO4)cc3oc12 (configuration not stated) | 0 | – | – | 45200 | > 50000 | > 50000 | 1490 |
| CCCCNCC(O)COc1cc(OCc2cccc(OC)c2)c2c(=O)c3cccc(OC)c3oc2c1 (configuration not stated) | 41.6 | 12.4 | – | 1740 | 1360 | 2300 | 1320 |
| CCCCNCC(O)COc1cc(OCc2cccc(C(F)(F)F)c2)c2c(=O)c3ccccc3oc2c1 (configuration not stated) | 64.6 | 9.3 | – | 2450 | 140 | 2260 | 240 |
| CCOc1cc(OCC2CO2)cc2oc3c(OC)cccc3c(=O)c12 (configuration not stated) | 2.5 | – | – | 820 | 830 | 1170 | 1190 |
| COc1cccc2c(=O)c3c(OCc4cccc(C(F)(F)F)c4)cc(OCC4CO4)cc3oc12 (configuration not stated) | 0 | – | – | 360 | 2870 | 4270 | 2240 |
| CCCCNCC(O)COc1cc(OC(C)C)c2c(=O)c3ccccc3oc2c1 (configuration not stated) | 1.5 | – | – | 43400 | 4710 | 36600 | 2050 |
| CCCCNCC(O)COc1cc(OCCc2cccc(Cl)c2)c2c(=O)c3ccccc3oc2c1 (configuration not stated) | 46.2 | 16.6 | Active | 2280 | 1720 | 2560 | 380 |
| CCCCNCC(O)COc1cc(OCc2cccc(Cl)c2)c2c(=O)c3cccc(OC)c3oc2c1 (configuration not stated) | 45.4 | 6.3 | – | 1590 | 670 | 2400 | 1160 |
| COc1cccc2c(=O)c3c(OC(C)C)cc(OCC4CO4)cc3oc12 (configuration not stated) | 1.5 | – | – | 310 | 1750 | 1870 | 3120 |
| CCCCNCC(O)COc1cc(OCCc2ccc(Cl)cc2)c2c(=O)c3ccccc3oc2c1 (configuration not stated) | 94.4 | 23 to 23.3 | Active | 2130 | 630 | 1370 | 3630 |
| COc1cccc2c(=O)c3c(OCCc4cccc(Cl)c4)cc(OCC4CO4)cc3oc12 (configuration not stated) | 0 | – | – | 1080 | 2740 | 470 | 1110 |
| COc1cccc2c1C(=O)c1c(O)c3c(c(O)c1C2=O)C[C@@](O)(C(=O)CO)C[C@@H]3O[C@H]1C[C@H](N)[C@H](O)[C@H](C)O1 [DOXORUBICIN HYDROCHLORIDE] | – | – | – | – | 1420 | 1700 | 710 |
| CCCCCOc1cc(OCC2CO2)cc2oc3ccccc3c(=O)c12 (configuration not stated) | 0 | – | – | 3280 | > 50000 | 1790 | 11000 |
| COc1ccc(COc2cc(OCC3CO3)cc3oc4ccccc4c(=O)c23)cc1 (configuration not stated) | 0 | – | – | 1720 | 2960 | 1580 | 3730 |
| COc1ccc(COc2cc(OCC3CO3)cc3oc4c(OC)cccc4c(=O)c23)cc1 (configuration not stated) | 0 | – | – | 420 | 7680 | 1740 | 1410 |
| O=c1c2ccccc2oc2cc(OCC3CO3)cc(OCc3ccccc3)c12 (configuration not stated) | 0 | – | – | 1500 | 3060 | 1920 | 5070 |

More lines, main results first:

| inhibition [1] [%] | inhibition [6] [%] | inhibition [7] | SMILES | IC50 [2] [nM] | IC50 [3] [nM] | IC50 [4] [nM] | IC50 [5] [nM] |
| --- | --- | --- | --- | --- | --- | --- | --- |
| 0 | – | – | O=c1c2ccccc2oc2cc(OCC3CO3)cc(OCCc3cccc(Cl)c3)c12 (configuration not stated) | 4130 | 1360 | 1460 | 3180 |
| 58.7 | 19.5 | – | CCCCNCC(O)COc1cc(OCc2cccc(OC)c2)c2c(=O)c3ccccc3oc2c1 (configuration not stated) | 1910 | 2570 | 5860 | 70 |
| 51.6 | 11.1 | – | CCCCNCC(O)COc1cc(OCc2ccccc2)c2c(=O)c3cccc(OC)c3oc2c1 (configuration not stated) | 2080 | 2400 | 2250 | 1230 |
| 58.1 | 14.2 | – | CCCCNCC(O)COc1cc(OCc2cccc(C(F)(F)F)c2)c2c(=O)c3cccc(OC)c3oc2c1 (configuration not stated) | 2620 | 2000 | 2620 | 1980 |
| 0 | – | – | O=c1c2ccccc2oc2cc(OCC3CO3)cc(OCCc3ccc(Cl)cc3)c12 (configuration not stated) | 5270 | 970 | 4910 | 2020 |
| 24.2 | – | – | CCCCNCC(O)COc1cc(OCCCC)c2c(=O)c3cccc(OC)c3oc2c1 (configuration not stated) | 6020 | 1130 | 7650 | 1640 |
| 29.4 | – | – | CCCCCOc1cc(OCC(O)CNCCCC)cc2oc3ccccc3c(=O)c12 (configuration not stated) | 4580 | 1270 | 2560 | 60 |
| 0.1 | – | – | CC(C)Oc1cc(OCC2CO2)cc2oc3ccccc3c(=O)c12 (configuration not stated) | 1630 | 1940 | 1620 | 290 |
| 0 | – | – | O=c1c2ccccc2oc2cc(OCC3CO3)cc(OCc3cccc(Cl)c3)c12 (configuration not stated) | 1960 | 3300 | 3570 | 1890 |
| 0 | – | – | CCOc1cc(OCC2CO2)cc2oc3ccccc3c(=O)c12 (configuration not stated) | 3960 | 3600 | 800 | 3910 |
| 56.3 | 22.4 | – | CCCCNCC(O)COc1cc(OCc2cccc(Cl)c2)c2c(=O)c3ccccc3oc2c1 (configuration not stated) | 2240 | 1170 | 2830 | 170 |
| 27.1 | – | – | CCCCNCC(O)COc1cc(OCCCC)c2c(=O)c3ccccc3oc2c1 (configuration not stated) | 8610 | 1540 | 2070 | 1630 |
| 14.1 | – | – | CCCCOc1cc(OCC2CO2)cc2oc3c(OC)cccc3c(=O)c12 (configuration not stated) | 220 | 1630 | 1080 | 310 |
| 0 | – | – | COc1cccc(COc2cc(OCC3CO3)cc3oc4c(OC)cccc4c(=O)c23)c1 (configuration not stated) | 350 | 4050 | 2430 | 1320 |
